From PubChem
Hits are enriched below; roughly 2.7% of the tested compounds scored in any of these assays.
RAM network inh – blocks the yeast RAM network; S. cerevisiae dse1pr::URA3 reporter, 5-FOA growth OD615, 2 d; analog-sensitive cbk1-as2 kinase mutant strain; inhibition, % at 50 µM; hit rate 1.8% among 190,000; AID 868;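 active = inhibition above a set limit, 3 SD over mean compound inhibition, cut at about 8.4% in these data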;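 note: inhibition rescues growth on 5-FOA so higher OD means more RAM inhibition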
sdo1 growth – sdo1-depleted yeast growth rescue. S. cerevisiae sdo1-depleted JHY4D growth rescue, OD600 30 h; stronger effect = higher value; pdr5 snq2 efflux-pump mutant strain. z-score at 10 µM. hit rate 0.21% among 140,000. AID 817;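 active = z-score above 3 at both the 24 hr and the 30 hr optical density reads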
Yeast life ext – yeast lifespan extension; S. cerevisiae growth with nicotinamide, OD615; deaD strain in restrictive glucose medium; inhibition of the nicotinamide effect, % at 10 µM; hit rate 0.68% among 130,000; AID 775;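 active = inhibition above a set limit, placed 3 SD over the median of all compounds, cut at about 26% in these data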
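Measured by: optical density (absorbance) at 615 nm; System: modified budding yeast, DeaD strain; Medium: restrictive CSMM-D dextrose medium; Timing: 4 h preincubation then 48 h treatment at 30 °C.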
BB579 growth dn – chemicals that inhibit yeast BB579 growth in restrictive medium (lifespan-shortening candidates); AID 804; inhibition, % at 10 µM; S. cerevisiae BB579 growth, OD615, 48 h; hit rate 0.51% among 140,000;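 active = inhibition above a set limit, 3 SD over the mean compound inhibition, cut at about 44% in these data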
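System: Saccharomyces cerevisiae DeaD strain BB579, replicative lifespan model yeast. Buffer or medium: restrictive glucose-based CSMM-D medium. Doses: one dose, 10 µM compound with 0.25% DMSO. Timing: 4 h preincubation and 48 h exposure at 30 °C. Detection: turbidity as optical density at 615 nm. Benchmarks: amphotericin B 10 µg/mL, positive.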
Each line names hits and unclear results; the compound was inactive in the other large screens.

O=C(COC(=O)C(Cc1ccccc1)NC(=O)c1ccc(Cl)cc1)c1ccc(Cl)cc1 (stereo not drawn)	RAM network inh 9.1
O=C(/C=C/c1ccccc1Cl)c1cccnc1	none
Cc1ccc(C)c(OCCn2cc(/C=C(/C#N)C(=O)NCC3CCCO3)c3ccccc32)c1 (stereo not drawn)	RAM network inh 8.8
N=c1n(CCN2CCCC2)c2ccccc2n1CC(O)c1ccc(Cl)c(Cl)c1 (stereo not drawn)	none (no result: sdo1 growth, Yeast life ext, BB579 growth dn)
COC(=O)c1sc(S(=O)(=O)Nc2ccc(Br)cc2)c(C(=O)OC)c1C	RAM network inh 8.7, Yeast life ext 42
CCOc1ccc(S(=O)(=O)NCCC2=CCCCC2)c2ccccc12	RAM network inh 11
O=C(O)CCC(=O)Nc1cccc(-c2csc(-c3ccccc3)n2)c1	none (no result: sdo1 growth, Yeast life ext, BB579 growth dn)
CCn1cc(CN2CCN(Cc3cccc(OC)c3)C(CCO)C2)c(C)n1 (stereo not drawn)	none (no result: sdo1 growth, Yeast life ext, BB579 growth dn)
COC(=O)c1sc(S(=O)(=O)Nc2ccc(C)cc2)c(C(=O)OC)c1C	Yeast life ext 38
O=C1/C(=C/c2cccnc2)CCC/C1=C\c1cccnc1	Yeast life ext 74
COC(=O)/C=C1/SC(=NC(=O)c2ccccc2)NC1=O	Yeast life ext 28
CCOc1ccc2[nH]cc(C(=O)NCCCN3CCOCC3)c(=O)c2c1	none (no result: sdo1 growth, Yeast life ext, BB579 growth dn)
CSc1ccc(/C=C(\C(=O)O)c2ccc(S(=O)(=O)N3CCCCC3)s2)cc1	RAM network inh 10
COc1ccc(Sc2nc(-c3ccccc3)ncc2C(=O)O)cc1	none (no result: sdo1 growth, Yeast life ext, BB579 growth dn)
O=C(CCC(=O)N1CCCc2ccccc21)N1CCN(S(=O)(=O)c2ccccc2)CC1	none
N=c1n(CCN2CCOCC2)c2ccccc2n1CC(=O)c1ccc(Cl)c(Cl)c1	BB579 growth dn 95
O=C(c1ccccc1)C1C(=O)c2ccccc2C1=O	Yeast life ext 27
Cc1cccc(-c2nsc(SCC(=O)c3ccc(Cl)cc3)n2)c1	none
COc1ccccc1OCCn1cc(/C=C(\C#N)C(=O)NCc2cccs2)c2ccccc21	none
Cc1nnc(C)n1/N=C/c1cc(Br)cc(Br)c1O	BB579 growth dn 100
Cc1ccc(C)c(NC(=O)c2ccccc2O)c1	none
CC(=O)N1CCN(c2ccccc2NC(=O)COc2ccc(Cl)cc2Cl)CC1	none
O=C(/C=C/c1ccccc1Cl)c1ccccc(=O)c1O	BB579 growth dn 99
Cc1nc2c(ccc3nc(NC(=O)Cc4ccccc4)sc32)s1	RAM network inh 11
O=C1NC2(CCCCC2)C(=O)N1CCS(=O)(=O)Oc1ccc(Br)cc1	RAM network inh 8.8 (no result: sdo1 growth, Yeast life ext, BB579 growth dn)
CCCCNC(=O)/C=C/c1ccc(OC)c(Br)c1	RAM network inh 9.6
Cc1ccc(Nc2cc(-n3nc(C)cc3C)ncn2)c(C)c1	RAM network inh 9.1
CC(C)c1onc(C(=O)NCc2ccc(Cl)cc2)c1[N+](=O)[O-]	none
O=[N+]([O-])c1cc(C(F)(F)F)ccc1SCC(O)CO (stereo not drawn)	none (no result: sdo1 growth, Yeast life ext, BB579 growth dn)
Oc1cc(-c2ccccc2)c2ccccc2c1	BB579 growth dn 97
COc1ccc(NC(=O)CNC(=O)c2cccs2)cc1Cl	none (no result: sdo1 growth, Yeast life ext, BB579 growth dn)
CCOc1ccc(/C=N/NC(=O)c2c(-c3ccccc3)noc2C)cc1	RAM network inh 11
Cc1cc(C)c[n+](CC(=O)c2cc3ccccc3oc2=O)c1	none
COCC(C)OC(=O)/C(C#N)=C\c1coc2ccc(C)cc2c1=O (stereo not drawn)	BB579 growth dn 63
CN1C(=O)/C(=N/OC(=O)c2ccccc2)c2ccccc21	BB579 growth dn 100
CCO[C@H]1OC(C(=O)Nc2ccccc2)=C[C@@H](c2ccc(C(F)(F)F)cc2)[C@@H]1CCCO	RAM network inh 9.0 (no result: sdo1 growth, Yeast life ext, BB579 growth dn)
COC(=O)c1sc2cc([N+](=O)[O-])cc(SCC(C)C)c2c1N	RAM network inh 11
Cc1cccc2cc(COC(=O)C3CCCO3)c(=O)[nH]c12 (stereo not drawn)	none
CCCCCCn1c(C)nc2c(c1=O)c1nc3ccccc3nc1n2/N=C/c1ccco1	none
CC1(C)Cc2ccccc2C(C(Cc2ccccc2)C(N)=O)=N1 (stereo not drawn)	none (no result: sdo1 growth, Yeast life ext, BB579 growth dn)
CCCSc1nc(N2CCCC2)c2c(c1C#N)CC(C)(C)OC2	RAM network inh 8.5
Cn1cccc1CNC1CCCCC1	none
CC(=O)Nc1ccc(C(=O)OCC(=O)NCc2ccccc2)cc1	none (no result: sdo1 growth, Yeast life ext, BB579 growth dn)
CC(C)(C)NS(=O)(=O)c1ccc(NC(=O)Cc2ccccc2[N+](=O)[O-])cc1	none (no result: sdo1 growth, Yeast life ext, BB579 growth dn)
Cc1cc(C)c(C#N)c(SCc2nnc(-c3ccccc3[N+](=O)[O-])o2)n1	RAM network inh 11 (no result: sdo1 growth, Yeast life ext, BB579 growth dn)
CCOc1ccc(OCc2ccc(C(=O)NCc3ccncc3)o2)cc1	none
CN1C(=O)CSC1=NC12CC3CC(CC(C3)C1)C2	Yeast life ext 53
CCOC(=O)CSc1nnc(CSc2nc3sc4c(c3c(=O)[nH]2)CCC4)n1C	RAM network inh 8.7
CCCn1c(C)cc(/C=C(\C#N)C(=O)OCC(=O)Nc2cccc(OC)c2)c1C	RAM network inh 8.9
O=C(Nc1cccc(Cl)c1Cl)c1cc(S(=O)(=O)NCCc2ccccc2)ccc1F	RAM network inh 9.4
CCOC(=O)COc1c(Br)cc(/C=C2\SC(=O)N(CC(=O)N3CCCC3)C2=O)cc1OC	RAM network inh 11
O=c1oc2ccccc2cc1-c1ccc(O)cc1	none
COC(=O)c1cc(NC(=O)CN(c2cccc(OC)c2)S(=O)(=O)c2ccccc2)ccc1Cl	RAM network inh 8.9
CC(=O)N1c2ccc3ccccc3c2C(C)CC12CCCCC2 (stereo not drawn)	RAM network inh 10
COc1ccc(C2CC(c3cccs3)=NN2c2ccc(C=O)cc2)cc1 (stereo not drawn)	none
CCOC(=O)CN(C(=O)CSc1nnc2c(n1)[nH]c1ccccc12)c1ccccc1	none
COc1ccc(NC(=O)CCC(=O)c2cccs2)cc1S(=O)(=O)Nc1ccccc1Cl	RAM network inh 10.0
CC1=C(C)/C(=N\OS(=O)(=O)c2ccc(C)cc2)C=CC1=O	BB579 growth dn 99
CSc1cccc(NC(=O)CCCOc2ccccc2)c1	none
O=C1C(=C(O)c2ccccc2)C(=O)c2ccccc21	Yeast life ext 42
Cc1ccc(CNS(=O)(=O)c2ccc(C(C)(C)C)cc2)n1C	none
COc1ccc(C(=O)N/N=C2\SCC(=O)N2Cc2ccc3c(c2)OCO3)c(OC)c1	none
COc1ccc(Nc2cc(C(=O)NCc3ccco3)c3ccccc3n2)c(OC)c1	none
Cc1cccc(N=Cc2c(O)cc(C)oc2=O)c1	none (no result: sdo1 growth, Yeast life ext, BB579 growth dn)
Nc1nc(N2CCN(C/C=C/c3ccccc3)CC2)nc2ccccc12	none
COC(=O)c1sc(=S)n(-c2cc(F)ccc2F)c1N	none
O=C(O)/C(=C\c1ccccc1Cl)c1ccc(S(=O)(=O)N2CCCCC2)s1	none
C/C(=N/NC(=O)CNC(=O)c1ccccn1)c1ccccc1	none
Cc1nn(Cc2ccccc2)c(C)c1C(=O)OCC(=O)c1cc(C)n(C2CC2)c1C	RAM network inh 9.1
